The source made the active and inactive calls. The rule behind the calls is not given here.
Columns and labels:
PANC-1 [1] = experiment: Induction of apoptosis in human PANC-1 cells assessed as late apoptotic cells at 2.5 uM incubated for 48 hrs by Annexin V-FITC/PI staining based flow cytometry (reference value: 2.74 %); assay type: functional
PANC-1 [2] = experiment: Induction of cell cycle arrest in human PANC-1 cells assessed as accumulation at S phase at 10 uM incubated for 48 hrs by PI/RNase staining based flow cytometry (reference value: 7.58 %); assay type: functional
PANC-1 [3] = experiment: Induction of cell cycle arrest in human PANC-1 cells assessed as accumulation at S phase at 5 uM incubated for 48 hrs by PI/RNase staining based flow cytometry (reference value: 7.58 %); assay type: functional
BXPC-3 [4] = experiment: Induction of cell cycle arrest in human BXPC-3 cells assessed as accumulation at G1 phase at 2.5 uM incubated for 48 hrs by PI/RNase staining based flow cytometry (reference value: 84.2 %); assay type: functional
[5] = Toxicity in BALB/c nude mouse xenografted with human BxPC-3 cells assessed as tissue fibrosis in heart at 5 to 15 mg/kg, ip qd for 21 days by H and E staining based analysis; settings: in vivo, 504 h
[6] = Toxicity in BALB/c nude mouse xenografted with human BxPC-3 cells assessed as necrosis in lung at 5 to 15 mg/kg, ip qd for 21 days by H and E staining based analysis; settings: in vivo, 504 h
BXPC-3 [7] = experiment: Antiproliferative activity against human BXPC-3 cells assessed as inhibition of cell viability incubated for 48 hrs by MTT assay; assay type: functional, cell-based; settings: BXPC-3, 48 h
Summary of the method: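 Cells in log phase were seeded at 8,000-10,000/well and allowed to adhere overnight at 37 °C, 5% CO2. Compound from DMSO stock, diluted in medium, was applied for 48 h; controls got drug-free medium, blanks held medium only. MTT (5 mg/mL stock) 4 h, formazan dissolved in DMSO, A490 read. Viability was blank-corrected against untreated cells; IC50 came from a fitted curve; three separate experiments.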

BxPC-3 [8] = experiment: Antitumor activity aginst human BxPC-3 cells xenografted in BALB/c nude mouse assessed as decrease in tumor volume at 15 mg/kg, ip qd for 21 days relative to control; design: scale not given: the % may be the effect or the level left; settings: time 21 day
BXPC-3 [9] = experiment: Induction of apoptosis in human BXPC-3 cells assessed as necrotic cells at 2.5 uM incubated for 48 hrs by Annexin V-FITC/PI staining based flow cytometry (reference value: 0.71 %); assay type: functional
PANC-1 [10] = experiment: Induction of apoptosis in human PANC-1 cells assessed as necrotic cells at 2.5 uM incubated for 48 hrs by Annexin V-FITC/PI staining based flow cytometry (reference value: 2.24 %); assay type: functional
BXPC-3 [11] = experiment: Induction of apoptosis in human BXPC-3 cells assessed as viable cells at 5 uM incubated for 48 hrs by Annexin V-FITC/PI staining based flow cytometry (reference value: 91.5 %); assay type: functional; settings: read-out: Activity
PANC-1 [12] = experiment: Inhibition of cell migration in human PANC-1 cells incubated for 24 hrs by wound healing assay; assay type: functional, cell-based; settings: dose 2.5-10 µM
Summary of the method: (§1)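 Monolayers at 80-90% confluence were scratched with a cross and washed three times with PBS. Eight fields were imaged at 0 h. Cells were then incubated with compound in medium containing 2% FBS, and the same fields were re-imaged at 24 h (100×). Closure % = (area 0 h − area 24 h)/area 0 h × 100; n = 3.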

[13] = Toxicity in BALB/c nude mouse xenografted with human BxPC-3 cells assessed as necrosis in heart at 5 to 15 mg/kg, ip qd for 21 days by H and E staining based analysis; settings: in vivo, 504 h
[14] = target: Protein smoothened (Homo sapiens) (UniProt Q99835); experiment: Antagonist activity at Smo (unknown origin) transfected in HEK293T cells incubated for 2 hrs by BODIPY-Cyclopamine based competitive binding assay; assay type: cell-based; settings: filed as antagonist, dose 10-50 nM
Sequence of Protein smoothened (Homo sapiens) (Q99835 whole entry): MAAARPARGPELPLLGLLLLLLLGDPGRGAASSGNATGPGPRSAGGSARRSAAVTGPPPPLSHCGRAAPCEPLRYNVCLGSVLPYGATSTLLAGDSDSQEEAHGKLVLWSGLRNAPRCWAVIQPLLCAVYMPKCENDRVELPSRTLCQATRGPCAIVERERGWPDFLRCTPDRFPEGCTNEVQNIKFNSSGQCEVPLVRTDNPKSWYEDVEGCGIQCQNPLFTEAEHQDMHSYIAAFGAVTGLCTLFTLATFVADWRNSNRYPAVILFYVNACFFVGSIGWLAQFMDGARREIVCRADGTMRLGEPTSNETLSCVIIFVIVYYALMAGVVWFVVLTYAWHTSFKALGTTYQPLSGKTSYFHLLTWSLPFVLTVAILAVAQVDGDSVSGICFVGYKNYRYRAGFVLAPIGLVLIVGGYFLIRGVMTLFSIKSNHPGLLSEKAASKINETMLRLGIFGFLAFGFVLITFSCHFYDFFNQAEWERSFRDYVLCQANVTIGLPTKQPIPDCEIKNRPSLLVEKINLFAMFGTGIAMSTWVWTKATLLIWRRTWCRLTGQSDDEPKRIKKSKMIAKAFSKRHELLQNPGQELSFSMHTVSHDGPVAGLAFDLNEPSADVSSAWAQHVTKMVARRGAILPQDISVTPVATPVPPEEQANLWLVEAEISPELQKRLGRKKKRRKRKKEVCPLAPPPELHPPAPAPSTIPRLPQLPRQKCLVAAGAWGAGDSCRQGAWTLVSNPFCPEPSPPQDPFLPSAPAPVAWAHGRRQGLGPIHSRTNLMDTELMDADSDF
Summary of the method: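 […] cells stably transfected with a Smo plasmid, with expression confirmed by Western blot. Cells (2×10^4/well) were grown 24 h in poly-L-lysine-coated wells, then fixed with 4% paraformaldehyde and DAPI-stained. BODIPY-cyclopamine (100 nM) was added together with test compound for 2 h. Green fluorescence was imaged by fluorescence microscopy.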

BxPC-3 [15] = experiment: Antitumor activity aginst human BxPC-3 cells xenografted in BALB/c nude mouse assessed as decrease in tumor volume at 10 mg/kg, ip qd for 21 days relative to control; design: scale not given: the % may be the effect or the level left; settings: time 21 day
PANC-1 [16] = experiment: Induction of cell cycle arrest in human PANC-1 cells assessed as accumulation at G2 phase at 5 uM incubated for 48 hrs by PI/RNase staining based flow cytometry (reference value: 5.83 %); assay type: functional
[17] = Toxicity in BALB/c nude mouse xenografted with human BxPC-3 cells assessed as tissue fibrosis in liver at 5 to 15 mg/kg, ip qd for 21 days by H and E staining based analysis; settings: in vivo, 504 h
BXPC-3 [18] = experiment: Inhibition of cell migration in human BXPC-3 cells incubated for 24 hrs by wound healing assay; assay type: functional, cell-based; settings: dose 2.5-10 µM; summary of the method: as §1
BXPC-3 [19] = experiment: Induction of cell cycle arrest in human BXPC-3 cells assessed as accumulation at G1 phase at 10 uM incubated for 48 hrs by PI/RNase staining based flow cytometry (reference value: 84.2 %); assay type: functional
BxPC-3 [20] = experiment: Antitumor activity aginst human BxPC-3 cells xenografted in BALB/c nude mouse assessed as tumor growth inhibition at 5 to 15 mg/kg, ip qd for 21 days; settings: dose 5-15 mg/kg, time 21.0 day
BXPC-3 [21] = experiment: Induction of apoptosis in human BXPC-3 cells assessed as viable cells at 10 uM incubated for 48 hrs by Annexin V-FITC/PI staining based flow cytometry (reference value: 91.5 %); assay type: functional; settings: read-out: Activity
PANC-1 [22] = experiment: Induction of cell cycle arrest in human PANC-1 cells assessed as accumulation at G1 phase at 2.5 uM incubated for 48 hrs by PI/RNase staining based flow cytometry (reference value: 82.0 %); assay type: functional
BXPC-3 [23] = experiment: Induction of cell cycle arrest in human BXPC-3 cells assessed as accumulation at G2 phase at 10 uM incubated for 48 hrs by PI/RNase staining based flow cytometry (reference value: 8.15 %); assay type: functional
BXPC-3 [24] = experiment: Induction of apoptosis in human BXPC-3 cells assessed as viable cells at 2.5 uM incubated for 48 hrs by Annexin V-FITC/PI staining based flow cytometry (reference value: 91.5 %); assay type: functional; settings: read-out: Activity
[25] = Inhibition of Hh signaling pathway in mouse NIH3T3 cells incubated for 48 hrs by Gli luciferase reporter assay; assay type: cell-based; settings: NIH3T3, 48 h
Summary of the method: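 Reporter cells were seeded in 96-well plates, incubated overnight, then treated for 48 h. Lysate luciferase activity was measured with a dual-luciferase system, and firefly signal was normalised to Renilla.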

PANC-1 [26] = experiment: Induction of apoptosis in human PANC-1 cells assessed as viable cells at 2.5 uM incubated for 48 hrs by Annexin V-FITC/PI staining based flow cytometry (reference value: 93.2 %); assay type: functional; settings: read-out: Activity

IC50 (BXPC-3 [7]): 3.57 µM | IC50 [25]: 0.0027 µM
Structure (SMILES): CN(C)Cc1ccc(NC(=O)c2ccc(Nc3nccc(-c4cccnc4)n3)cc2)cc1
Activity (PANC-1 [1]): 5.12% | Activity (PANC-1 [2]): 10.5% | Activity (PANC-1 [3]): 8.18% | Activity (BXPC-3 [4]): 72.7% | Activity [5]: Non-toxic | Activity [6]: Non-toxic | Activity (BxPC-3 [8]): 82% | Activity (BXPC-3 [9]): 1.37% | Activity (PANC-1 [10]): 2.19% | viability at 5 µM (BXPC-3 [11]): 85.5% | inhibition (PANC-1 [12]): Dose-dependent-effect | Activity [13]: Non-toxic | Activity [14]: Dose-dependent-effect; Exhibited Fluorescence Quenching Activity Similar To Compound 1 | Activity (BxPC-3 [15]): 80% | Activity (PANC-1 [16]): 8.15% | Activity [17]: Non-toxic | inhibition (BXPC-3 [18]): Dose-dependent-effect | Activity (BXPC-3 [19]): 92.9% | inhibition (BxPC-3 [20]): Active | viability at 10 µM (BXPC-3 [21]): 71.8% | Activity (PANC-1 [22]): 83.7% | Activity (BXPC-3 [23]): 2.98% | viability at 2.5 µM (BXPC-3 [24]): 88.5% | viability at 2.5 µM (PANC-1 [26]): 90.7%

From ChEMBL document CHEMBL6092204, “Synthesis of pyridyl pyrimidine hedgehog signaling pathway inhibitors and their antitumor activity in human pancreatic cancer” (Eur J Med Chem, 2024)
